This excerpt belongs to a sample that is enriched for hits.
V-ATPase pH: regulators of yeast V-ATPase proton transport; S. cerevisiae, pHLuorin cytosolic pH fluorescence; response, % at 10 µM; 0.37% of 350,000 active; in the data active = response mostly above about 7.3%, no sharp cut-off; inactive = mostly below about 5.4%; also: actives read high
Dynein transport: blocks dynein driven cargo transport along microtubules. 3617.4 mouse cells, GR-EGFP nuclear translocation imaging; test concentration mostly 20 µM; stimulated with dexamethasone, 1 µM; stronger effect = lower value. z-score, hits read low. 0.47% of 220,000 active. AID 1381;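 active = plate z-score of nuclear minus cytoplasmic receptor signal below a set negative limit, without overly bright fluorescence or cell loss, cut at about -3.5 in these data, passing the limit was not always enough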;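 also: z-score of nuclear minus cytoplasmic ring GR-EGFP intensity difference per well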
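Buffer or medium: Induction medium lacking tetracycline, stripped serum | Also added: Dexamethasone agonist, 1.0 µM final, for 30 min | Timing: 48 h induction, 1 h compound, 30 min dex at 37 °C | Detection: Formaldehyde fixation, Hoechst nuclear stain, 10x automated fluorescence imaging | Measure: Nuclear versus cytoplasmic GR-EGFP signal, averaged per well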
ABCB6 inh MLPCN: blocks the human ABCB6 transporter | Q9NP58 | K562-ABCB6 porphyrin accumulation, flow cytometry, 1 h; stronger effect = lower value | fluorescence ratio to DMSO, % at 10 µM | 0.19% of 360,000 active | AID 602162;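 active = fluorescence ratio to DMSO below 75%, the collection mean minus 3 SD; inconclusive = too few cells collected in the well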;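 also: signal is porphyrin accumulated inside mitochondria; 100% equals median channel fluorescence of DMSO control wells; lower ratio means ABCB6 inhibition with less porphyrin fluorescence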
Target sequence (Q9NP58 whole entry, looked up): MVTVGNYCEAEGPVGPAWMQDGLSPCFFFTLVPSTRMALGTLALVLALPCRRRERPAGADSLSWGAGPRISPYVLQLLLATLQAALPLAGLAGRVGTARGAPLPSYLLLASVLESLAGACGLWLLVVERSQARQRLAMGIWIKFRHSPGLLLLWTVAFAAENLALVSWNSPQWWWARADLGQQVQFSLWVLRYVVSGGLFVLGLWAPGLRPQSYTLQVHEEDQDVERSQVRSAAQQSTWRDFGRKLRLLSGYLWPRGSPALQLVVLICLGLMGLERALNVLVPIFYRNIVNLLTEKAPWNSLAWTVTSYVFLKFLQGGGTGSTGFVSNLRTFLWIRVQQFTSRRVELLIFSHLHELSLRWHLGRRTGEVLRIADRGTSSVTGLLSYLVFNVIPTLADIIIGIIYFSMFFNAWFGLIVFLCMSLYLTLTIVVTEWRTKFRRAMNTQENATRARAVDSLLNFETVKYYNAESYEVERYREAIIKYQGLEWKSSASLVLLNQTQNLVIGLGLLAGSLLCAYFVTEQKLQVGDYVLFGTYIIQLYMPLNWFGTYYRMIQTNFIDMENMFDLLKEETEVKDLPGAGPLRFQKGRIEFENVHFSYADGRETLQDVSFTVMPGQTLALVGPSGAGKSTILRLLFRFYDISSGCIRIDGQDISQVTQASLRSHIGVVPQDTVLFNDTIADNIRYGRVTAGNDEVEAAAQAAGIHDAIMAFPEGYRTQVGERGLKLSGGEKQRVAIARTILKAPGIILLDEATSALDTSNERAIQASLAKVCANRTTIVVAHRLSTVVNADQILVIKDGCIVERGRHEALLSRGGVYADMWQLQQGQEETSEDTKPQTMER
KCC2 mod: modulators of human KCC2 chloride dependent transport; Q9H2X9; KCC2 cells, thallium flux FluoZin-2 fluorescence; B-score of Tl+ flux slope (higher = more flux/activation; lower = inhibition) at 10 µM; 2.2% of 190,000 active;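 active = thallium flux slope and its plate-corrected score both differing from the plate sample mean at a set confidence after two filtering rounds, in either direction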;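 also: slope of fluorescence scaled to starting intensity during 10 to 20 s after thallium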
pCIP destab: lowers stability of the mouse p/CIP coactivator protein | F442A p/CIP-EGFP cells, EGFP fluorescence, 16 h | Q05BA5 | decrease of EGFP signal, % at 10 µM | AID 1984 | 0.01% of 290,000 active;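 active = EGFP signal decrease of at least 30% at 10 µM or well 3 SD below plate mean, unless failing retest; inactive = the rest, including hits failing retest or dose response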
KCC2 sec1: confirmation of human KCC2 transport modulators. shares compounds with KCC2 mod. HEK293-KCC2, thallium flux, FluoZin2 fluorescence; stronger effect = higher value. normalised thallium flux (F/F0 slope) at 10 µM. 15% of 3,700 active;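 active = thallium flux slope above the same plate's solvent-only control mean plus 3 SD; inconclusive = the two replicate wells disagree; inactive = no significant difference from solvent-only control wells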
KCC2 bumet counter: thallium flux persisting under bumetanide in KCC2 cells, counter-screen secondary assay; shares compounds with KCC2 mod; 49% of 3,700 active; HEK293-KCC2 + bumetanide/ouabain, thallium flux FluoZin2; stronger effect = higher value; normalized thallium flux at 10 µM;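 active = thallium entry rate above the same plate's blocked-transporter control wells by more than 3 SD; inconclusive = the two repeat wells disagree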;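 also: raw slope of fluorescence over initial fluorescence between 10 and 20 s after thallium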
KCC2 secondary2: KCC2 (human) modulation, second secondary assay | shares compounds with KCC2 mod | HEK293-KCC2, thallium flux FluoZin2 fluorescence; actives lie on both sides; F/F0 rise rate, 10–20 s post-thallium | normalized thallium flux at 10 µM | 23% of 3,700 active | AID 1715;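 active = thallium flux slope more than 3 SD above or below the plate's solvent-only control mean, mostly below; inconclusive = the two repeat wells disagreed; inactive = no significant shift from solvent-only controls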;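 also: raw slope with 0.1% DMSO as baseline and bumetanide as block control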
HEK293 Tl flux: acts in parental HEK cells, KCC2 counter-screen; 46% of 3,700 active; AID 1716; shares compounds with KCC2 mod; thallium flux rate (normalised fluorescence) at 10 µM; HEK293 parental cells, thallium flux FluoZin2, ouabain; baseline-ratio fluorescence slope, 10–20 s after thallium;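 active = thallium flux rate significantly above the same plate's solvent-only control wells, beyond their mean plus 3 SD; inconclusive = the two replicate wells gave conflicting results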
KCC2 ouabain: KCC2 (human) modulation, ouabain retest | HEK293-KCC2, thallium flux FluoZin2 fluorescence; bidirectional: low = inhibitor, high = activator | shares compounds with KCC2 mod | 48% of 3,700 active | raw Tl+ flux slope (below DMSO = inhibition, above = activation) at 10 µM;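 active = thallium flux slope beyond 3 SD from same-plate DMSO control mean in most replicates, usually higher, sometimes lower; inconclusive = repeat tests gave conflicting results; inactive = no significant difference from controls in most replicates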;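 also: slope of initial-normalized fluorescence between seconds 10 and 20 after thallium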
HEK293 Tl flux2: acts in parental HEK cells, second KCC2 counter-screen. shares compounds with KCC2 mod. HEK293 parental, thallium flux FluoZin-2 fluorescence slope. thallium flux slope at 10 µM. 33% of 3,700 active. AID 1718;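 active = thallium flux slope above the same plate's solvent-control mean plus 3 SD in both duplicate wells; inconclusive = duplicate wells that disagreed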;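 also: run without ouabain in cells lacking the KCC2 cotransporter; slope of fluorescence scaled to its starting value between 10 and 20 s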
* hit, by the source's call; ? = inconclusive; nt = no result given.

SMILES	V-ATPase pH	Dynein transport	ABCB6 inh MLPCN	KCC2 mod	pCIP destab	KCC2 sec1	KCC2 bumet counter	KCC2 secondary2	HEK293 Tl flux	KCC2 ouabain	HEK293 Tl flux2
CC1CCN(CCCn2c(=S)[nH]c3c(sc4ccccc43)c2=O)CC1	1	0.33	98	20*	6	0.0064	0.015*	0.036	0.016*	0.026*	0.018*
N#CC(c1ccc(O)cc1)N1CCOCC1 (stereo not drawn)	-4	0.063	102	-0.39	-17	nt	nt	nt	nt	nt	nt
CCN(CC)C(=O)CSc1ncnc2sc(C)c(C)c12	-1	-0.66	93	-0.72	2	nt	nt	nt	nt	nt	nt
O=C(N/N=C/c1ccc(Br)s1)c1cccs1	-1	-0.73	95	112*	7	0.014*	0.086*	0.034	0.04*	0.049*	0.034*
CNc1cncc(-c2cccc(OC)c2F)n1	nt	nt	98	nt	nt	nt	nt	nt	nt	nt	nt
Cc1[nH]n(C(N)=S)c(=O)c1N=Nc1ccc2ccccc2c1	2	-0.7	104	32*	10	0.0059	0.088*	?	0.027*	0.036*	0.019*
Cc1[nH]n(C(N)=S)c(=O)c1N=Nc1cc(-c2ccc(Br)cc2)[nH]n1	-1	-0.33	94	-6.9*	-2	0.008	0.0049	0.032	0.0056*	0.011*	0.011
C=CCn1c(SCC(=O)Nc2c(C)n(C)n(-c3ccccc3)c2=O)nc2ccccc2c1=O	5	nt	94	nt	nt	nt	nt	nt	nt	nt	nt
Cc1nc(NC(=S)NC(=O)c2cccs2)ccc1Br	-2	0.37	98	36*	-2	0.014*	0.11*	0.034	0.038*	0.042*	0.012*
COc1ccccc1CCNC(=O)CCSc1nc(-c2ccco2)cc(C(F)(F)F)n1	1	0.55	99	-0.46	3	nt	nt	nt	nt	nt	nt
Cc1csc(NC(=O)CSc2ccc(-c3ccccc3)nn2)n1	-2	0.49	93	-5.6*	-13	0.014	0.0051	0.019*	0.0068	0.013	0.0097
Cc1ccc(S(=O)(=O)Cn2nnnc2C(C(C)C)N2CCN(Cc3ccco3)CC2)cc1 (stereo not drawn)	-5	-0.03	94	-2.5*	2	0.0074	0.0043	0.028	0.008	0.016	0.011
O=C(CSc1ncnc2c1oc1ccccc12)NC1CCCCC1	-1	-0.35	99	-3.8*	-17	0.0095	0.0057	?	0.0067	0.02*	0.011
CCn1ncc(CN2CCCC(CNC(=O)c3ccc(F)cc3)C2)c1C (stereo not drawn)	1	1.1	100	-6.2*	-14	0.016	0.0052	0.028	0.0075	0.017	0.011
O=C(Nc1cccc2c1CCCC2)c1cc(C2CCCCN2C(=O)c2cccs2)on1 (stereo not drawn)	nt	nt	98	nt	nt	nt	nt	nt	nt	nt	nt
CC1CCCC(NC(=O)c2cc(S(=O)(=O)N3CCCCC3)c[nH]2)C1C (stereo not drawn)	nt	nt	100	nt	nt	nt	nt	nt	nt	nt	nt
Cc1cc(SCC(=O)NC(=O)NCc2ccco2)nc2c(C)cccc12	1	-0.37	83	4.4*	-14	0.0076	0.0063*	0.034	0.019*	?	0.016*
CCN(CC)c1ccc(C(=O)Nc2cccc(F)c2)cc1	-5	-0.22	100	-3.3*	0	0.018	0.0038	0.027	?	0.014	0.0094
O=C(Nc1nnc(-c2ccc(Cl)cc2)o1)Nc1ccccc1Cl	0	0.52	97	3.5*	-13	0.0092	0.026*	0.035	?	0.026	?
CC1CCCCC1NC(=S)NC(=O)c1ccccc1Br (stereo not drawn)	0	-0.26	92	22*	-1	0.0074	0.0097*	0.035	0.014*	0.027*	0.015*
O=C(COC(=O)c1cc(S(=O)(=O)N2CCCC2)ccc1O)Nc1ccccc1Br	3	nt	89	nt	nt	nt	nt	nt	nt	nt	nt
CC(C)(CC(=O)O)CC(=O)Nc1ccc(Oc2ccc(C(C)(C)C)cc2)nc1	-2	-0.061	98	4.8*	-32	0.0056	0.0044	0.03	0.0072	0.019	0.0098
C/C(=N\NC(=O)c1nnn(-c2nonc2N)c1CSc1ccc(C)cc1)c1cccnc1	1	nt	96	nt	nt	nt	nt	nt	nt	nt	nt
COc1ccc(NC(=O)Cn2c(-c3ccccc3)cn(-c3ccc(C)cc3)c2=O)cc1	-4	-0.63	97	0.19	6	nt	nt	nt	nt	nt	nt
O=C(CSc1n[nH]c(=O)[nH]c1=O)c1ccc(Cl)cc1Cl	-4	0.074	97	-0.14	-5	nt	nt	nt	nt	nt	nt
O=C(N/C(=C\c1cccs1)C(=O)N1CCOCC1)c1cccs1	3	-0.52	89	1.1	1	nt	nt	nt	nt	nt	nt
O=C(CNS(=O)(=O)c1c(Cl)cccc1Cl)OCc1csc(-c2ccccc2)n1	2	0.12	96	-4.1*	3	0.0065	0.0042	0.023*	?	0.015*	0.0093
CCOc1ccc(CC(=N)C2=C(O)CC(C)(C)CC2=O)cc1OCC	6	0.13	94	-4.3*	-9	0.0075	0.0053	0.031	0.0064	0.02	?
C(=C\c1ccc2nncn2c1)/c1ccccc1	nt	nt	109	nt	nt	nt	nt	nt	nt	nt	nt
C/C(=N\NC(=O)c1ccoc1C)c1ccc(Cl)s1	-1	nt	94	nt	-12	nt	nt	nt	nt	nt	nt
